Reference: ChEMBL document CHEMBL4346690, “Structure-activity relationship studies of (E)-3,4-dihydroxystyryl alkyl sulfones as novel neuroprotective agents based on improved antioxidant, anti-inflammatory activities and BBB permeability” (Eur J Med Chem, 2019)
The source made the active and inactive calls. The rule behind the calls is not given here.

Key:
[1] = Antioxidant activity assessed as DPPH radical scavenging activity after 1 hr by […]; type: functional
How it was run: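 DPPH (0.2 mM) in ethanol mixed with sample, kept 1 h at room temperature, absorbance read at 517 nm. Scavenging % = [1−(Ac−Ab)/A0]×100, where Ab is the sample in ethanol without DPPH and A0 is the ethanol+DPPH control. EC50 reported; vitamin C used as reference antioxidant; mean ± SD, n = 3.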

[2] = tested on: PC-12; test: Neuroprotection activity in rat PC12 cells assessed as reduction in 6-OHDA-induced cell damages at 10 uM preincubated for 3 hrs followed by H2O2 addition and measured after 24 hrs by MTT assay relative to control; type: functional, cell-based; details: in the assay text read “6-OHDA addition” for “H2O2 addition”
How it was run: (§1)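 PC12 cells plated at 2 × 10^5 cells mL−1 for 1 day, pretreated 3 h with compounds at 2.5, 5 or 10 µM, then 6-OHDA (final 250 µM) added for 24 h. Viability by MTT, absorbance 570 nm; untreated cells = 100%; mean ± SD, n = 3.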

[3] = Cytotoxicity against […] BV2 cells assessed as cell viability at 0.625 to 40 uM after 24 hrs by MTS assay; type: cell-based; details: read-out: Activity
How it was run: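 Viability of BV2 cells read by MTS under the NO-assay conditions: 3 h compound (0.625–40 µM) pretreatment followed by LPS 100 ng mL−1 for 24 h.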

[4] = tested on: PC-12; test: Neuroprotection activity in rat PC12 cells assessed as reduction in H2O2-induced cell death preincubated for 3 hrs followed by H2O2 addition and measured after 3 hrs by MTS assay; type: functional, cell-based
How it was run: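 PC12 cells plated at 2 × 10^5 cells mL−1 for 1 day, pretreated 3 h with compounds, then H2O2 (final 400 µM) for 3 h. Viability by MTS at 490 nm relative to untreated cells (100%); single-concentration tests at 2.5, 5, 10 µM and IC50 values; mean ± SD, n = 3.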

[5] = Cytotoxicity against […] BV2 cells assessed as cell viability at 100 uM after 24 hrs by MTT assay; type: cell-based; details: read-out: Activity
How it was run: (§2)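 Cells kept in high-glucose DMEM with 10% FBS and 1% PS at 37 °C, 5% CO2. Plated 1 day, then compounds for 24 h; viability by MTT at 100 µM as ODtreated/ODcontrol × 100%, untreated = 100%. Mean ± SD, n = 3.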

[6] = Anti-neuroinflammatory activity in […] BV2 cells assessed as reduction in LPS-induced NO production preincubated for 3 hrs followed by LPS stimulation for 24 hrs by Griess assay; type: functional, cell-based; details: BV-2
How it was run: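 BV2 microglia seeded 3 × 10^5 cells mL−1 for 1 day; compounds in medium added for 3 h, then LPS (final 100 ng mL−1) for a further 24 h. Supernatant mixed with Griess reagent, absorbance at 540 nm. Inhibition % from NO release of LPS-only, unstimulated and compound+LPS wells; IC50 reported; mean ± SD, n = 3.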

[7] = Cytotoxicity against rat PC12 cells assessed as cell viability at 100 uM after 24 hrs by MTT assay; type: cell-based, PC-12; details: read-out: Activity; how it was run: as §2
[8] = tested on: PC-12; test: Neuroprotection against H2O2-induced cell death in rat PC12 cells assessed as increase in cell viability at 5 uM preincubated for 3 hrs followed by H2O2 addition and measured after 3 hrs by MTS assay relative to CAPE; type: functional
How it was run: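 PC12 cells plated at 2 × 10^5 cells/mL for 1 day, pretreated with compound (2.5, 5, 10 µM) for 3 h, then H2O2 added (final 400 µM) for 3 h. Viability read by MTS at 490 nm, untreated cells = 100%. Mean ± SD, n = 3.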

[9] = tested on: PC-12; test: Neuroprotection activity in rat PC12 cells assessed as reduction in 6-OHDA-induced cell damages at 2.5 uM preincubated for 3 hrs followed by H2O2 addition and measured after 24 hrs by MTT assay relative to control; type: functional, cell-based; details: in the assay text read “6-OHDA addition” for “H2O2 addition”; how it was run: as §1

SMILES	EC50 [1] [µM]	Activity [2]	viability at 24 h, up to 40 µM [3] [%]	IC50 [4] [µM]	viability at 24 h, 100 µM [5] [%]	IC50 [6] [µM]	viability at 24 h, 100 µM [7] [%]	Activity [8] [%]	Activity [9]
O=S(=O)(/C=C/c1ccc(O)c(O)c1)CC1CCCCO1 (centres undefined)	10.8	Active	> 90	3.34	78.8	6.9	88.3		
C=CCCCCCCCS(=O)(=O)/C=C/c1ccc(O)c(O)c1	6.9	Active	> 90	1.9	71.9	8.3	74.7	30	Active
C=CCCCCCCS(=O)(=O)/C=C/c1ccc(O)c(O)c1	6.4	Active	> 90	1.35	73.4	8.7	66.9	30	Active
O=S(=O)(/C=C/c1ccc(O)c(O)c1)CCCCCCCCCO	7.5	Active	> 90	7.91	54.4	11	95.2		Active
O=C(/C=C/c1ccc(O)c(O)c1)OCCc1ccccc1 [CAFFEIC ACID PHENETHYL ESTER]	14.6	Active	> 90	2	69.3	6	85.1		
CCCCCCCCCS(=O)(=O)/C=C/c1ccc(O)c(O)c1	7.7	Active	> 90	1.93	66.6	7.4	70.6		Active
O=S(=O)(/C=C/c1ccc(O)c(O)c1)CC1CCCCC1	7.5	Active	> 90	1.85	74.7	6.7	87	30	Active
O=S(=O)(/C=C/c1ccc(O)c(O)c1)CC1CCCN1 (centres undefined)	13.8		> 90		76.4	103	55.9		
C=CCCCCCS(=O)(=O)/C=C/c1ccc(O)c(O)c1	7.1	Active	> 90	1.62	58.9	11.2	67.5	30	Active
O=S(=O)(/C=C/c1ccc(O)c(O)c1)CC1CCC1	8.8	Active	> 90	4.81	83.8	20.8	80.2		
O=S(=O)(/C=C/c1ccc(O)c(O)c1)CCC1CCCC1	6.8	Active	> 90	1.96	76.6	2.5	77.7		Active
CCCCCCCCCCS(=O)(=O)/C=C/c1ccc(O)c(O)c1	6.8	Active	> 90	2.21	34.1	7.3	59.7		Active
CC(C)(C)OC(=O)N1CCCC1CS(=O)(=O)/C=C/c1ccc(O)c(O)c1 (centres undefined)	7.1	inactive	> 90	7.2	68.7	7	52.5		
O=S(=O)(/C=C/c1ccc(O)c(O)c1)CCCCCCCCCCCO	22.6	Active	> 90	24.1	50.4	13.3	100		Active
